The subject of series [1] is human prostate (PC-3) cancer cell line. Briefly: In vitro cytotoxic studies. Conditions: PC-3 cells; for Cytotoxicity % inhibition: 72 h, MTT; for Cytotoxicity against PC-3 cell line (in words): tested at 0.2, 2.0 and 20 μM. It counts as cell-based. In a few lines: (§1)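 PC-3 cells grown in DMEM with 10% FBS and plated in 96-well format. They were exposed to test compound over 20 μM–0.001 μM for 72 h. MTT was then added (stock 5 mg/ml in PBS) for 4 h. Plates were spun, supernatant removed and formazan dissolved in DMSO with 30 min shaking. A550 was read and percentage inhibition calculated.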

The subject of the next series is Tritrichomonas foetus. The experiment in a line: In vitro protozoal parasite susceptibility assay. The class given is cell-based. The following applies: 24 h; for Average % inhibition at 50 μM (Tritrichomonas foetus): T. foetus strain D1, cells counted with hemacytometer; for inhibition at 50 µM: Tritrichomonas foetus, read-out: Average % inhibition at 50 μM (Tritrichomonas foetus). In a few lines:
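T. foetus strain D1 was screened in TYM Diamond's medium. Test compound was dissolved in DMSO and diluted into the medium. After 24 h exposure, parasites were counted with a hemacytometer.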

Series [2] can be described thus: In vitro cytotoxic studies. It counts as cell-based, human. Conditions: human, PC-3 prostate cancer cells. Summed up:
as §1

“Also recorded” adds a separate entry of the source.

On to `O=C1C(=O)N(CC#CCN2CCN(CC#CCN3C(=O)C(=O)c4ccccc43)CC2)c2ccccc21` [Compound 5a, Bis-{1-(yl-but-2-ynyl)-1H-indole-2,3-dione} piperazine], for which the Cytotoxicity % inhibition worked out at 6.5% in series [1] (0.2 μM), 10.3% in series [1] (2 μM) and 45.8% in series [1] (20 μM). The “Cytotoxicity against PC-3 cell line (in words)” value (from here on “Cytotoxicity … (in words)”) in series [1] is “cytotoxic”. The “Average % inhibition at 50 μM (Tritrichomonas foetus)” value (“Average % inhibition at 50 μM” below) in the series on Tritrichomonas foetus was determined as 3.0%.
The term inhibition denotes the share of the control response that was lost under treatment. As to `Cc1ccc2c(c1)C(=O)C(=O)N2CC#CCN1CCCC1` [Compound 3n, 5-Methyl-1-(4-pyrrolidin-1-yl-but-2-ynyl)-1H-indole-2,3-dione], in series [2], the cytotoxicity at 72 h, 0.2 µM turned out to be 1.9%; the cytotoxicity at 72 h, 2 µM came out at 4.7%; the cytotoxicity at 72 h, 20 µM is 6.1%. The inhibition at 50 µM in the series on Tritrichomonas foetus is 65.2%.
`O=C1C(=O)N(CC#CCN2CCN(CC#CCN3C(=O)C(=O)c4cc(Cl)ccc43)CC2)c2ccc(Cl)cc21` [Compound 5b, Bis-{5-chloro-1-(yl-but-2-ynyl)-1H-indole-2,3-dione} piperazine]: the figures for the Cytotoxicity % inhibition in series [1] (0.2 μM), in series [1] (2 μM) and in series [1] (20 μM) were 24.4%, 28.9% and 24.8%, respectively. In addition, in the series on Tritrichomonas foetus, the “Average % inhibition at 50 μM” value turned out to be 7.6%.
For `O=C1C(=O)N(CC#CCN2CCN(c3ccnc4cc(Cl)ccc34)CC2)c2ccc(F)cc21` [Compound 7b, 1-{4-[4-(7-Chloro-quinolin-4-yl)-piperazin-1-yl]-but-2-ynyl}-5-fluoro-1H-indole-2,3-dione], in series [1], the “Cytotoxicity … (in words)” value is “no cytotoxicity”. Further, in series [2], the cytotoxicity at 72 h, 0.2 µM worked out at 2.1%; the cytotoxicity at 72 h, 2 µM worked out at 5%; the cytotoxicity at 72 h, 20 µM is 3%. Also, the inhibition at 50 µM with Tritrichomonas foetus is 100%.
As for `O=C1C(=O)N(CC#CCN2CCN(CC#CCN3C(=O)C(=O)c4cc(F)ccc43)CC2)c2ccc(F)cc21` [Compound 5c, Bis-{5-fluoro-1-(yl-but-2-ynyl)-1H-indole-2,3-dione} piperazine], the Cytotoxicity % inhibition in series [1] (0.2 μM) is −0.6%; in series [1] (2 μM), −3.6%; in series [1] (20 μM), 7.4%. For the same compound, the “Average % inhibition at 50 μM” value in the series on Tritrichomonas foetus is given as 9.1%.
`O=C1C(=O)N(CC#CCN2CCN(c3ccnc4cc(Cl)ccc34)CC2)c2ccccc21` [Compound 7a, 1-{4-[4-(7-Chloro-quinolin-4-yl)-piperazin-1-yl]-but-2-ynyl}-1H-indole-2,3-dione]: the “Cytotoxicity … (in words)” value in series [1] is “no cytotoxicity; also recorded: minimal toxicity”. In addition, in series [2], the cytotoxicity at 72 h, 0.2 µM stood at 9%; the cytotoxicity at 72 h, 2 µM came out at 10.1%; the cytotoxicity at 72 h, 20 µM is -3.2%. In addition, the inhibition at 50 µM in the series on Tritrichomonas foetus came out at 98.5%.
In the case of `O=C1C(=O)N(CC#CCN2CCCCC2)c2ccc(F)cc21` [Compound 3i, 5-Fluoro-1-(4-piperidin-1-yl-but-2-ynyl)-1H-indole-2,3-dione], in series [2], the cytotoxicity at 72 h, 0.2 µM is -4.7%; the cytotoxicity at 72 h, 2 µM is -6%; the cytotoxicity at 72 h, 20 µM came out at 5.1%. In the series with Tritrichomonas foetus, the inhibition at 50 µM is 40.9%.
Regarding `CCN(CC)CC#CCN1C(=O)C(=O)c2cc(Cl)ccc21` [Compound 3h, 5-Chloro-1-(4-diethylamino-but-2-ynyl)-1H-indole-2,3-dione], in series [2], the cytotoxicity at 72 h, 0.2 µM is 4.8%; the cytotoxicity at 72 h, 2 µM was found to be 5.6%; the cytotoxicity at 72 h, 20 µM worked out at 6.4%. Moreover, the inhibition at 50 µM in the series on Tritrichomonas foetus came to 42.4%.
The like results for `O=C1C(=O)N(CC#CCN2CCCCC2)c2ccc(Cl)cc21` [Compound 3e, 5-Chloro-1-(4-piperidin-1-yl-but-2-ynyl)-1H-indole-2,3-dione] were, in that order, 11.1%, 10.7%, 18.7% and 3%.
The like results for `O=C1C(=O)N(CC#CCN2CCCC2)c2ccc(Cl)cc21` [Compound 3f, 5-Chloro-1-(4-pyrrolidin-1-yl-but-2-ynyl)-1H-indole-2,3-dione] were, in that order, 4.6%, 4.3%, 9.6% and 15.2%.
For the compound `Cc1ccc2c(c1)C(=O)C(=O)N2CC#CCN1CCN(CC#CCN2C(=O)C(=O)c3cc(C)ccc32)CC1` [Compound 5d, Bis-{5-methyl-1-(yl-but-2-ynyl)-1H-indole-2,3-dione} piperazine], the Cytotoxicity % inhibition in series [1] (0.2 μM) is −1.0%; in series [1] (2 μM) it was 6.7%; in series [1] (20 μM) it was 7.1%. Further, the “Average % inhibition at 50 μM” value in the series on Tritrichomonas foetus was determined as 71.2%.
With `O=C1C(=O)N(CC#CCN2CCCC2)c2ccccc21` [Compound 3b, 1-(4-Pyrrolidin-1-yl-but-2-ynyl)-1H-indole-2,3-dione], in series [2], the cytotoxicity at 72 h, 0.2 µM worked out at 7%; the cytotoxicity at 72 h, 2 µM was determined as 7%; the cytotoxicity at 72 h, 20 µM amounted to 3%. In addition, the inhibition at 50 µM in the series on Tritrichomonas foetus stood at 10.6%.
For `O=C1C(=O)N(CC#CCN2CCN(c3ccnc4cc(Cl)ccc34)CC2)c2ccc([N+](=O)[O-])cc21` [Compound 7e, 1-{4-[4-(7-Chloro-quinolin-4-yl)-piperazin-1-yl]-but-2-ynyl}-5-nitro-1H-indole-2,3-dione], in series [2], the cytotoxicity at 72 h, 0.2 µM came to 0.5%; the cytotoxicity at 72 h, 2 µM was 3.2%; the cytotoxicity at 72 h, 20 µM is 4.8%. Moreover, in the series with Tritrichomonas foetus, the inhibition at 50 µM turned out to be 60.6%.
As to `CS(=O)(=O)N1CCN(Cc2cc3nc(-c4cccc5[nH]ncc45)nc(N4CCOCC4)c3s2)CC1` [GDC-0941, reference compound], in series [2], the cytotoxicity at 72 h, 0.2 µM amounted to 30.2%; the cytotoxicity at 72 h, 2 µM amounted to 56.8%; the cytotoxicity at 72 h, 20 µM is 72.2%.
With `CCN(CC)CC#CCN1C(=O)C(=O)c2cc(F)ccc21` [Compound 3l, 1-(4-Diethylamino-but-2-ynyl)-5-fluoro-1H-indole-2,3-dione], in series [2], the cytotoxicity at 72 h, 0.2 µM came out at 11.6%; the cytotoxicity at 72 h, 2 µM stood at 14.5%; the cytotoxicity at 72 h, 20 µM turned out to be 7.9%. Further, the inhibition at 50 µM in the series on Tritrichomonas foetus amounted to 18.2%.
`CCN(CC)CC#CCN1C(=O)C(=O)c2ccccc21` [Compound 3d, 1-(4-Diethylamino-but-2-ynyl)-1H-indole-2,3-dione]: in series [2], the cytotoxicity at 72 h, 0.2 µM is 8%; the cytotoxicity at 72 h, 2 µM was 4.6%; the cytotoxicity at 72 h, 20 µM was found to be 8%. Further, in the series on Tritrichomonas foetus, the inhibition at 50 µM was found to be 22.7%.
For `O=C1C(=O)N(CC#CCN2CCOCC2)c2ccc(F)cc21` [Compound 3k, 5-Fluoro-1-(4-morpholin-4-yl-but-2-ynyl)-1H-indole-2,3-dione], in series [2], the cytotoxicity at 72 h, 0.2 µM was 3.8%; the cytotoxicity at 72 h, 2 µM stood at 0.7%; the cytotoxicity at 72 h, 20 µM came to 3.2%. In addition, the inhibition at 50 µM in the series with Tritrichomonas foetus was determined as 56.1%.
As for `O=C1C(=O)N(CC#CCN2CCCC2)c2ccc(F)cc21` [Compound 3j, 5-Fluoro-1-(4-pyrrolidin-1-yl-but-2-ynyl)-1H-indole-2,3-dione], in series [2], the cytotoxicity at 72 h, 0.2 µM stood at 5%; the cytotoxicity at 72 h, 2 µM came to 4.3%; the cytotoxicity at 72 h, 20 µM was -2.7%. Further, the inhibition at 50 µM in the series on Tritrichomonas foetus was determined as 33.3%.
The like results for `O=C1C(=O)N(CC#CCN2CCOCC2)c2ccccc21` [Compound 3c, 1-(4-Morpholin-4-yl-but-2-ynyl)-1H-indole-2,3-dione] were, in that order, 13.4%, 11.6%, 8.7% and 9.1%.
Regarding `O=C1C(=O)N(CC#CCN2CCOCC2)c2ccc(Cl)cc21` [Compound 3g, 5-Chloro-1-(4-morpholin-4-yl-but-2-ynyl)-1H-indole-2,3-dione], in series [2], the cytotoxicity at 72 h, 0.2 µM worked out at 0.8%; the cytotoxicity at 72 h, 2 µM was 4.3%; the cytotoxicity at 72 h, 20 µM stood at 3.4%. Also, the inhibition at 50 µM in the series with Tritrichomonas foetus came to 22.7%.
Turning to `O=C1C(=O)N(CC#CCN2CCCCC2)c2ccccc21` [Compound 3a, 1-(4-Piperadin-1-yl-but-2-ynyl)-1H-indole-2,3-dione], the Cytotoxicity % inhibition in series [1] (0.2 μM) amounted to 6.0%; in series [1] (2 μM), 4.0%; in series [1] (20 μM), 7.0%. Moreover, the “Average % inhibition at 50 μM” value in the series on Tritrichomonas foetus is reported as 18.2%.
Take `CCN(CC)CC#CCN1C(=O)C(=O)c2cc(C)ccc21` [Compound 3p, 1-(4-Diethylamino-but-2-ynyl)-5-methyl-1H-indole-2,3-dione]: in series [2], the cytotoxicity at 72 h, 0.2 µM turned out to be 11.5%; the cytotoxicity at 72 h, 2 µM was 10.2%; the cytotoxicity at 72 h, 20 µM turned out to be 11.2%. For the same compound, the inhibition at 50 µM in the series with Tritrichomonas foetus was determined as 51.5%.
With `Cc1ccc2c(c1)C(=O)C(=O)N2CC#CCN1CCOCC1` [Compound 3o, 5-Methyl-1-(4-morpholin-4yl-but-2-ynyl)-1H-indole-2,3-dione], in series [2], the cytotoxicity at 72 h, 0.2 µM was 8%; the cytotoxicity at 72 h, 2 µM turned out to be 7.8%; the cytotoxicity at 72 h, 20 µM was 3.5%. In the series on Tritrichomonas foetus, the inhibition at 50 µM is 57.6%.
On to “5-Methyl-1-(4-pyrrolidin-1-yl-but-2-ynyl)-1H-indole-2,3-dione [Compound 3m]”, for which the Cytotoxicity % inhibition stood at 6.8% in series [1] (0.2 μM), 10.5% in series [1] (2 μM) and 2.4% in series [1] (20 μM). For the same compound, in the series with Tritrichomonas foetus, the “Average % inhibition at 50 μM” value stood at 31.8%.
